Laboratory results from paper PMC3215888 (Cancer Chemotherapy and Pharmacology, 2011).
Where two headings read alike, the source gives them in different places.

Experiments:
[1] = test system: SK-N-AS Neuroblastoma xenograft; assay type: in vivo, mice; conditions: 20.8 mg/kg
Method in brief: (§1)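 Female CB17 scid mice bearing subcutaneous tumors, 10 per group. Dosed by oral gavage twice daily, 5 days weekly for 6 weeks, at 20.8, 10.4, 5.2 or 2.6 mg/kg, in 10% 2-hydroxypropyl-β-cyclodextrin/1% sodium bicarbonate. Event = quadrupled tumor volume; EFS by Kaplan–Meier, exact log-rank test. Per-mouse scores PD/SD/PR (≥50% regression)/CR (<0.10 cm3)/MCR; group median reported. PR, CR and MCR count as objective responses.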

[2] = test system: ALL-19 ALL B-precursor xenograft; experiment: ALL xenograft; assay type: in vivo, mice
Method in brief: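 Female NOD/scid mice inoculated intravenously with leukemia cells, 8 per group. Test compound suspended in 10% 2-hydroxypropyl-β-cyclodextrin/1% sodium bicarbonate in water. Given by oral gavage twice daily, 5 days weekly for 3 weeks, at 20.8, 10.4, 5.2 or 2.6 mg/kg. Blood %hCD45 of leukocytes tracked; event = hCD45 reaching 25%. EFS by Kaplan–Meier, exact log-rank vs controls. Median group response from individual scores.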

[3] = test system: NB-EBc1 neuroblastoma cell line; experiment: DIMSCAN in vitro testing, 96 h; assay type: cell-based; conditions: for IC50: Neuroblastoma cell, 96 h
Method in brief: (§2)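 Neuroblastoma and Ewing sarcoma lines, STR-verified and maintained as in the originators' reports. Exposed for 96 h to test compound (DMSO stock diluted in medium) at 1 nM–10 μM. Viable cells quantified by fluorescein diacetate fluorescence with DIMSCAN digital image microscopy. Absolute IC50 = concentration giving 50% growth inhibition vs controls. Relative IC50 = concentration giving 50% of the maximum inhibitory effect.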

[4] = test system: SK-N-BE(2) neuroblastoma cell line; experiment: DIMSCAN in vitro testing, 96 h; assay type: cell-based; conditions: minimum T/C
Method in brief: as §2

[5] = test system: solid tumor xenograft models; experiment: Objective responses across the solid tumor xenograft panel; assay type: in vivo, mice; conditions: MTD 20.8 mg/kg
Method in brief: as §1

[6] = test system: OS-1 Osteosarcoma xenograft; assay type: in vivo, mice
Method in brief: as §1

[7] = test system: SMS-KCNR neuroblastoma cell line; experiment: DIMSCAN in vitro testing, 96 h; assay type: cell-based; conditions: for IC50: 96 h
Method in brief: as §2

[8] = test system: CHLA-32 Ewing sarcoma cell line; experiment: DIMSCAN in vitro testing, 96 h; assay type: cell-based; conditions: for IC50: 96 h
Method in brief: as §2

[9] = test system: NB-1643 neuroblastoma cell line; experiment: DIMSCAN in vitro testing, 96 h; assay type: cell-based; conditions: for IC50: NB-1643, 96 h
Method in brief: as §2

[10] = Toxicity; assay type: in vivo, mice; conditions: leukemia models at the MTD
Method in brief: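 Deaths counted in control and treated arms of the xenograft efficacy studies (10 mice per solid tumor group, 8 per ALL group). A group would be excluded from analysis if mortality exceeded 25%.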

[11] = test system: CHLA-9 Ewing sarcoma cell line; experiment: DIMSCAN in vitro testing, 96 h; assay type: cell-based; conditions: for IC50: 96 h
Method in brief: as §2

[12] = test system: NB-1643 Neuroblastoma xenograft; assay type: in vivo, mice
Method in brief: as §1

[13] = test system: COG-E-352 Ewing sarcoma cell line; experiment: DIMSCAN in vitro testing, 96 h; assay type: cell-based; conditions: for IC50: 96 h
Method in brief: as §2

[14] = test system: CHLA-140 neuroblastoma cell line; experiment: DIMSCAN in vitro testing, 96 h; assay type: cell-based; conditions: for IC50: Neuroblastoma cell, 96 h
Method in brief: as §2

[15] = test system: Ewing sarcoma (n = 11) and neuroblastoma (n = 17) cell lines; experiment: DIMSCAN in vitro testing, 96 h, whole extended panel; assay type: cell-based

For `COc1cc(Nc2ncc3c(n2)-c2ccc(Cl)cc2C(c2c(F)cccc2OC)=NC3)ccc1C(=O)O` [MLN8237], the “EFS T/C” value [1] was 1.4, the EFS activity [1] was “Low” and the “Estimate of median time to event” value [1] was 7.6 days. For the same compound, the Median group response [1] was “PD1 (if the TGD value ≤1.5, that mouse was considered PD1)”, the Response activity [1] was “Low” and the “Tumor volume T/C” value [1] was 0.71. The “Median RTV/hCD45 at end of study” value ([1]; RTV) was greater than 4, the “EFS T/C” value ([2]; 2.6 mg/kg) was 1.0 and the EFS activity ([2]; 2.6 mg/kg) was “Low”. The “Estimate of median time to event” value ([2]; 2.6 mg/kg) was 2.6 days, the Median group response ([2]; 2.6 mg/kg) was “PD1 (if the TGD value ≤1.5, that mouse was considered PD1)” and the Response activity ([2]; 2.6 mg/kg) was “Low”. For the same compound, the “Median RTV/hCD45 at end of study” value ([2]; 2.6 mg/kg) was greater than 25%, the “EFS T/C” value ([2]; 5.2 mg/kg) was 9.2 and the EFS activity ([2]; 5.2 mg/kg) was “Int”. The “Estimate of median time to event” value ([2]; 5.2 mg/kg) was 22.9 days, the Median group response ([2]; 5.2 mg/kg) was “PD2 (if the TGD value >1.5, the mouse was considered PD2)” and the Response activity ([2]; 5.2 mg/kg) was “Int”. The “Median RTV/hCD45 at end of study” value ([2]; 5.2 mg/kg) was greater than 25%, the “EFS T/C” value ([2]; 10.4 mg/kg) was 14.9 and the EFS activity ([2]; 10.4 mg/kg) was “Int”. The “Estimate of median time to event” value ([2]; 10.4 mg/kg) was 37.2 days, the Response activity ([2]; 10.4 mg/kg) was “High” and the “Median RTV/hCD45 at end of study” value ([2]; 10.4 mg/kg) was greater than 25%. For the same compound, the “EFS T/C” value ([2]; 20.8 mg/kg) was 16.8, the EFS activity ([2]; 20.8 mg/kg) was “Int” and the “Estimate of median time to event” value ([2]; 20.8 mg/kg) was 41.8 days. The Response activity ([2]; 20.8 mg/kg) was “High”, the “Median RTV/hCD45 at end of study” value ([2]; 20.8 mg/kg) was greater than 25% and the Ymin ([3]; NB-EBc1, minimum T/C) was 3.6%. For the same compound, the IC50 ([3]; read-out: Absolute IC50) was 50 nM, the IC50 ([3]; read-out: Relative IC50) was 49 nM and the Ymin [4] was 16.5%. The “objective responses out of 9 models in the solid tumor panel” value [5] was 5, the “EFS T/C” value ([6]; 2.6 mg/kg) was greater than 1.5 and the Median group response ([6]; 2.6 mg/kg) was “PD2 (if the TGD value >1.5, the mouse was considered PD2)”. For the same compound, the Response activity ([6]; 2.6 mg/kg) was “Int”, the “Tumor volume T/C” value ([6]; 2.6 mg/kg) was 0.75 and the “Median RTV/hCD45 at end of study” value ([6]; 2.6 mg/kg) was 3.5. For the same compound, the “EFS T/C” value ([6]; 5.2 mg/kg) was greater than 1.5, the Median group response ([6]; 5.2 mg/kg) was “PD2 (if the TGD value >1.5, the mouse was considered PD2)” and the Response activity ([6]; 5.2 mg/kg) was “Int”. For the same compound, the “Tumor volume T/C” value ([6]; 5.2 mg/kg) was 0.70, the “Median RTV/hCD45 at end of study” value ([6]; 5.2 mg/kg) was 3.4 and the “EFS T/C” value ([6]; 10.4 mg/kg) was greater than 1.5. For the same compound, the Median group response ([6]; 10.4 mg/kg) was “PD2 (if the TGD value >1.5, the mouse was considered PD2)”, the Response activity ([6]; 10.4 mg/kg) was “Int” and the “Tumor volume T/C” value ([6]; 10.4 mg/kg) was 0.56. For the same compound, the “Median RTV/hCD45 at end of study” value ([6]; 10.4 mg/kg) was 2.0, the “EFS T/C” value ([6]; 20.8 mg/kg) was greater than 1.5 and the Response activity ([6]; 20.8 mg/kg) was “Int”. The “Tumor volume T/C” value ([6]; 20.8 mg/kg) was 0.45, the “Median RTV/hCD45 at end of study” value ([6]; 20.8 mg/kg) was 0.8 and the IC50 ([7]; read-out: Absolute IC50) was 10 nM. The IC50 ([7]; read-out: Relative IC50) was 9 nM, the Ymin ([7]; minimum T/C) was 6.6% and the IC50 ([8]; read-out: Absolute IC50) was 136 nM. For the same compound, the IC50 ([8]; read-out: Relative IC50) was 92 nM, the Ymin ([8]; CHLA-32, minimum T/C) was 13.1% and the IC50 ([9]; read-out: Absolute IC50) was 37 nM. For the same compound, the IC50 ([9]; read-out: Relative IC50) was 32 nM, the Ymin ([9]; NB-1643, minimum T/C) was 10.2% and the “mice that died in the treated arm” value [10] was 5 of 24. The IC50 ([11]; read-out: Absolute IC50) was 18 nM, the IC50 ([11]; read-out: Relative IC50) was 16 nM and the Ymin ([11]; CHLA-9, minimum T/C) was 4.2%. The “EFS T/C” value ([12]; 2.6 mg/kg) was 1.2, the EFS activity ([12]; 2.6 mg/kg) was “Low” and the “Estimate of median time to event” value ([12]; 2.6 mg/kg) was 20.3 days. For the same compound, the Median group response ([12]; 2.6 mg/kg) was “PD1 (if the TGD value ≤1.5, that mouse was considered PD1)”, the Response activity ([12]; 2.6 mg/kg) was “Low” and the “Tumor volume T/C” value ([12]; 2.6 mg/kg) was 1.01. For the same compound, the “Median RTV/hCD45 at end of study” value ([12]; 2.6 mg/kg) was greater than 4, the “EFS T/C” value ([12]; 5.2 mg/kg) was greater than 2.4 and the EFS activity ([12]; 5.2 mg/kg) was “High”. The Response activity ([12]; 5.2 mg/kg) was “High”, the “Tumor volume T/C” value ([12]; 5.2 mg/kg) was 0.38 and the “Median RTV/hCD45 at end of study” value ([12]; 5.2 mg/kg) was 0.4. For the same compound, the “EFS T/C” value ([12]; 10.4 mg/kg) was greater than 2.4, the EFS activity ([12]; 10.4 mg/kg) was “High” and the Median group response ([12]; 10.4 mg/kg) was “MCR”. The Response activity ([12]; 10.4 mg/kg) was “High”, the “Tumor volume T/C” value ([12]; 10.4 mg/kg) was 0.30 and the “Median RTV/hCD45 at end of study” value ([12]; 10.4 mg/kg) was 0.0. For the same compound, the “EFS T/C” value ([12]; 20.8 mg/kg) was greater than 2.4, the EFS activity ([12]; 20.8 mg/kg) was “High” and the Median group response ([12]; 20.8 mg/kg) was “MCR”. For the same compound, the Response activity ([12]; 20.8 mg/kg) was “High”, the “Tumor volume T/C” value ([12]; 20.8 mg/kg) was 0.14 and the “Median RTV/hCD45 at end of study” value ([12]; 20.8 mg/kg) was 0.0. The IC50 ([13]; read-out: Absolute IC50) was 43 nM, the IC50 ([13]; read-out: Relative IC50) was 35 nM and the Ymin ([13]; COG-E-352, minimum T/C) was 11.4%. It also gave a Ymin ([14]; CHLA-140, minimum T/C) of 29.4%, an IC50 ([14]; read-out: Absolute IC50) of 26 nM and an IC50 ([14]; read-out: Relative IC50) of 14 nM. The “Ymin, maximum” value ([15]; maximum of 28 cell lines) was 48.1%, the “Ymin, median” value ([15]; median of 28 cell lines) was 10.9% and the “Ymin, minimum” value ([15]; minimum of 28 cell lines) was 0.5%. The IC50 ([15]; read-out: Absolute IC50, maximum) was 10000 nM, the IC50 ([15]; read-out: Absolute IC50, median) was 37 nM and the IC50 ([15]; read-out: Absolute IC50, minimum) was 10 nM. For the same compound, the IC50 ([15]; read-out: Relative IC50, maximum) was 10000 nM, the IC50 ([15]; read-out: Relative IC50, median) was 32 nM and the IC50 ([15]; read-out: Relative IC50, minimum) was 9 nM.
